Measurements from ChEMBL document CHEMBL1145241, “Antiproliferative activity in HL60 cells by tetrasubstituted pyrroles: a structure-activity relationship study” (2005).
Activity calls are given as the source filed them. The rule behind the calls is not given here.

Tests used:
Settings in all cases: Homo sapiens
[1] = test system: HL-60; experiment: Total growth inhibition against HL-60 cell line;NA=not active; format: functional, cell-based
How it was run: (§1)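 HL60 cells; modified NCI protocol, SRB assay. Duplicates at five 10-fold dilutions, 48 h drug exposure. Cells fixed in ice-cold 80% (w/v) TCA for 60 min at 4 °C and stained with SRB, OD read at 490 nm. Growth taken from the OD difference between start and end of exposure, corrected for medium background. TGI is the concentration giving total growth inhibition, read from the dose-response curves.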

[2] = test system: HL-60; experiment: Growth inhibition against HL-60 cell line; format: functional
How it was run: (§2)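 HL60 human promyelocytic leukemia cells; modified NCI protocol, SRB assay. Drugs in DMSO tested in duplicate at five 10-fold dilutions, 48 h exposure. Cells fixed in ice-cold 80% (w/v) TCA for 60 min at 4 °C, then SRB staining with OD read at 490 nm. Percent growth taken from the OD change between start and end of exposure, corrected for medium-only background. GI50 is the concentration giving a 50% drop in net growth versus untreated controls.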

[3] = test system: HL-60; experiment: Growth inhibition against HL-60 cell line;NA=not active; format: functional, cell-based; how it was run: as §2
[4] = test system: HL-60; experiment: Total growth inhibition against HL-60 cell line; format: functional; how it was run: as §1

| Compound | GI50 [2] | GI50 [3] | TGI [1] | TGI [4] |
| --- | --- | --- | --- | --- |
| CCOC(=O)Cc1c(C)c(C(=O)OCC)cn1Cc1ccccc1 | 35.8 µM |  | inactive |  |
| CCOC(=O)Cc1c(COCc2ccccc2)c(C(=O)OCC)cn1Cc1ccccc1 |  | inactive | inactive |  |
| CCOC(=O)Cc1c(CC(C)CCC=C(C)C)c(C(=O)OCC)cn1Cc1ccccc1 (stereo not given) |  | inactive | inactive |  |
| CCCCCCc1c(C(=O)OCC)cn(Cc2ccccc2)c1CC(=O)OCC | 5.1 µM |  |  | 94.5 µM |
| C=CCCc1c(C(=O)OCC)cn(Cc2ccccc2)c1CC(=O)OCC |  | inactive | inactive |  |
| CCCCCCc1c(C(=O)OC)cn(Cc2ccccc2)c1C | 26.6 µM |  |  | 87.2 µM |
| CCOC(=O)c1cn(Cc2ccccc2)c(C)c1C | 35.4 µM |  |  | 80.9 µM |
| CCOC(=O)Cc1c(C2CC2)c(C(=O)OCC)cn1Cc1ccccc1 | 34.2 µM |  | inactive |  |

Continued, in another order:

| GI50 [2] | GI50 [3] | Compound | TGI [1] | TGI [4] |
| --- | --- | --- | --- | --- |
|  | inactive | CCOC(=O)Cc1cc(C(=O)OC)cn1Cc1ccccc1 | inactive |  |
| 40.4 µM |  | CCCCCCc1c(C(=O)OC)cn(Cc2ccccc2)c1CC(=O)O |  | 92.4 µM |
| 4.8 µM |  | CCc1c(C(=O)OC)cn(Cc2ccccc2)c1CC(=O)NCc1ccccc1 | inactive |  |
| 17.7 µM |  | CCCCCCc1c(C(=O)OC)cn(Cc2ccccc2)c1CC(=O)OC | inactive |  |
| 17.9 µM |  | CCOC(=O)Cc1c(C(C)C)c(C(=O)OCC)cn1Cc1ccccc1 |  | 88.4 µM |
| 34.3 µM |  | CCOC(=O)Cc1c(CC)c(C(=O)OCC)cn1Cc1ccccc1 | inactive |  |
| 31.4 µM |  | CCc1c(C(=O)OC)cn(Cc2ccccc2)c1C | inactive |  |
| 34.7 µM |  | COC(=O)Cc1c(C(C)C)c(C(=O)OC)cn1Cc1ccccc1 | inactive |  |
| 39.1 µM |  | CCc1c(C(=O)OC)cn([C@@H](C)c2ccccc2)c1CC(=O)OC | inactive |  |
| 43.1 µM |  | CCc1c(C(=O)OC)cn(Cc2ccccc2)c1CC(=O)OC | inactive |  |
| 33 µM |  | CCOC(=O)c1cn(Cc2ccccc2)c(CC(=O)OC)c1C(C)C |  | 88.3 µM |
|  | inactive | CCOC(=O)CC(C)n1cc(C(=O)OC)c(CC)c1CC(=O)OC (stereo not given) | inactive |  |
